Test results as given in paper PMC8027986 (Cell chemical biology, 2020).

Experiments:
[1] = system: P. falciparum W2 parasites; test: P. falciparum replication assay; assay type: cell-based, Plasmodium falciparum; conditions: for EC50: Plasmodium falciparum, W2, 72 h, read-out: EC50 parasite growth inhibition; for effect of isopentenyl pyrophosphate (IPP) on potency: 72 h growth assays in presence and absence of IPP
Summary of the method: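 Synchronized ring-stage W2 parasites in human erythrocytes, at 1% parasitemia and 0.5% hematocrit, exposed to test compound for 72 h. Cultures fixed in 1% paraformaldehyde (final) for 30 min at room temperature, then stained overnight at 4°C with 50 nM YOYO-1. Infected (YOYO-1-positive) versus uninfected cells counted by flow cytometry.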

recombinant PfMAGLLP = recombinant PfMAGLLP (Plasmodium falciparum, UniProt Q8IJ22); test: Fluorogenic substrate assay with rPfMAGLLP; assay type: biochemical; conditions: for inhibition at 1 µM: read-out: inhibition of esterase activity of PfMAGLLP; for inhibition of esterase activity of PfMAGLLP: 1 μM compound
[2] = system: Sal A-selected clones and parental Dd2_Polδ line; test: IC50 determination for Sal A-selected clones; assay type: cell-based, Plasmodium falciparum; conditions: versus parental Dd2_Polδ
[3] = system: parasites expressing PfATP4 fused to GFP; test: Imaging of PfATP4-GFP parasites; assay type: cell-based, Plasmodium falciparum; conditions: 18 h treatment from 24-30 hpi; 2 μM Sal A or 6 μM Orlistat
[4] = system: serine hydrolases in Plasmodium falciparum parasites; test: FP-Rho labeling competition in whole Pf parasites; assay type: cell-based; conditions: 1 μM Sal A
Summary of the method: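 P. falciparum cultures (ring/trophozoite, 13% parasitemia) treated with DMSO or test compound for 3 h at 37°C. 50 μg clarified lysate labeled with 1 μM FP-Rho for 1 h at 37°C; SDS-PAGE with in-gel fluorescence scan.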

[5] = system: T. gondii depalmitoylase PPT1 (TgPPT1); test: FP-Rho labeling competition in T. gondii parasites; assay type: cell-based, Toxoplasma gondii; conditions: WT (Δku80) and ΔPPT1 parasites
[6] = molecular target: human depalmitoylase APT1 (Homo sapiens, UniProt O75608); test: FP-Rho labeling competition in HEK293T cells, APT1; assay type: cell-based
[7] = molecular target: human depalmitoylase APT2 (Homo sapiens, UniProt O95372); test: FP-Rho labeling competition in HEK293T cells, APT2; assay type: cell-based
Summary of the method: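 Lysates of treated HEK293T cells, clarified at 4°C and quantified by BCA; 50 μg lysate labeled with 1 μM FP-Rho for 1 h at 37°C. Reactions quenched in reducing SDS sample buffer, resolved by SDS-PAGE, and gel fluorescence scanned (532-nm laser, 610-nm filter).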

[8] = system: Pf lines expressing WT-GFP or S179T-GFP PfPARE; test: Sal A sensitivity of parasites expressing WT or S179T PfPARE-GFP; assay type: cell-based, Plasmodium falciparum; conditions: WT-GFP versus S179T-GFP
[9] = system: Dd2 parasites overexpressing PfMAGLLP or other putative Sal A targets; test: Dose-response assays with parasites overexpressing putative Sal A targets; assay type: cell-based, Plasmodium falciparum
[10] = system: a variety of mammalian cell lines; conditions: ref Schulze et al., 2015; cited from earlier work

Chain of human depalmitoylase APT2 (O95372 whole entry): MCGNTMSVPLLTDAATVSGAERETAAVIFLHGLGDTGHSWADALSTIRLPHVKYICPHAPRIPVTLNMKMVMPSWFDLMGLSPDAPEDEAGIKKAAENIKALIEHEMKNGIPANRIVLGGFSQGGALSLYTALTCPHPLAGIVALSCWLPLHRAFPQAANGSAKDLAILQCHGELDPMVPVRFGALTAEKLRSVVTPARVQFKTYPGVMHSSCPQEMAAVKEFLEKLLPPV
Chain of human depalmitoylase APT1 (O75608 whole entry): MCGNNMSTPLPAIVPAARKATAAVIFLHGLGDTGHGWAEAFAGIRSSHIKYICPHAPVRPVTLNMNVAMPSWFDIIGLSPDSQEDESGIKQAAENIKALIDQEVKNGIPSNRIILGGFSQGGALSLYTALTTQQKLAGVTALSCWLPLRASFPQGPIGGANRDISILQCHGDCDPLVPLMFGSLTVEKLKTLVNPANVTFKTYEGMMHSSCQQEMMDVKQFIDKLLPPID

Which EC50 [1] does the source give for O=C(OC(C(F)(F)F)C(F)(F)F)N1CCN(C(c2ccc(Cl)cc2)c2ccc(Cl)cc2)CC1 [JW651] here?
Its EC50 is 839 nM.

What about the “decrease in potency against parasites as compared with Sal A” value ([1]; W2 parasites) of the same compound?
The value was 16 fold.

And the “potency against recombinant PfMAGLLP relative to Sal A” value (recombinant PfMAGLLP)?
Its value is “virtually identical potency as Sal A”.

What about the inhibition at 1 µM (recombinant PfMAGLLP) of the same compound?
The inhibition at 1 µM was over 90%.

What about the “cross-resistance of Sal A-selected clones” value [2] of the same compound?
The value was “no cross-resistance”.

Which “inhibition of esterase activity of PfMAGLLP” value (recombinant PfMAGLLP) does the source give for O=C(Oc1ccc([N+](=O)[O-])cc1)N1CCC(C(O)(c2ccc3c(c2)OCO3)c2ccc3c(c2)OCO3)CC1 [JZL 184] here?
The value was 25%.

Which results are given for O=C(OC(C(F)(F)F)C(F)(F)F)N1CCC(C(O)(c2ccc3c(c2)OCO3)c2ccc3c(c2)OCO3)CC1 [KML29]?
IC50 (recombinant PfMAGLLP): 163 nM; inhibition at 1 µM (recombinant PfMAGLLP): > 90%

With O=C(ON1C(=O)CCC1=O)N1CCN(C(c2ccc(Cl)cc2)c2ccc(Cl)cc2)CC1 [MJN110] as the compound, how does the “inhibition of esterase activity of PfMAGLLP” value (recombinant PfMAGLLP) read?
The value was “more than 90%”.

What does the source list for CCCCCCCCCCC[C@@H](C[C@@H]1OC(=O)[C@H]1CCCCCC)OC(=O)[C@H](CC(C)C)NC=O [Orlistat]?
EC50 [1]: 280 nM; potency against recombinant PfMAGLLP relative to Sal A (recombinant PfMAGLLP): equipotent to Sal A; plasma membrane phenotype of schizonts [3]: disorganized plasma membranes that failed to properly surround the merozoites; cross-resistance of Sal A-selected clones [2]: No significant cross-resistance

With Salinipostin A [Sal A] as the compound, how does the “inhibition of FP-Rho labeling of hydrolases in whole Pf parasites” value [4] read?
The value was “Several hydrolases were inhibited”.

And the “competition with FP-Rho for labeling of TgPPT1” value [5]?
Its value is “able to compete with FP-Rho for labeling of TgPPT1”.

And the “inhibition of APT1 (FP-Rho competition)” value [6]?
The value was “inhibits the human depalmitoylases APT1 and APT2 in a dose-dependent manner”.

And the “inhibition of APT2 (FP-Rho competition)” value [7]?
The value was “inhibits the human depalmitoylases APT1 and APT2 in a dose-dependent manner”.

And the “relative potency APT2 versus APT1” value [7]?
Its value is “increased potency against APT2 over APT1”.

And the “effect of isopentenyl pyrophosphate (IPP) on potency” value [1]?
The value was “unaffected by IPP”.

And the “sensitivity of parasites expressing WT or catalytically dead PfPARE” value [8]?
The value was “equally sensitive”.

What about the “shift in EC50 in parasites overexpressing PF3D7_0808500 or PF3D7_0818600” value ([9]; exogenous overexpression) of the same compound?
The value was “no shift in EC50”.

What about the “shift in EC50 in parasites overexpressing PfMAGLLP versus WT” value ([9]; exogenously transfected plasmid) of the same compound?
Its value is “no apparent shift”.

What about the “plasma membrane phenotype of schizonts” value [3] of the same compound?
Its value is “disorganized plasma membranes that failed to properly surround the merozoites”.

And the “selectivity index over a variety of mammalian cell lines” value [10]?
The value was > 1,000.

With Salinipostin alkyne [Sal alk] as the compound, how does the “effect of isopentenyl pyrophosphate (IPP) on potency” value [1] read?
The value was “unaffected by IPP”.

What about the “potency against Pf parasites compared with parent natural product” value ([1]; Pf parasites, Figure S1) of the same compound?
Its value is “retained full potency”.
